# pEC50: −log10 of the molar value. Active and inactive are the calls of the source. No cut-off for these calls is given here.
# Columns and labels:
# P2Y purinoceptor 6 [1] = target: T1, P2Y purinoceptor 6 (Homo sapiens, UniProt Q15077); assay: Binding affinity to human recombinant P2Y6 receptor expressed in human 1321N1 cells assessed as association rate constant at 400 nM by flow cytometry; format: cell-based
# Outline: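 Flow cytometric kinetics of 400 nM fluorescent ligand binding to 1321N1-P2Y6R cells at 37 °C; nonspecific binding defined with 100 μM UDP; association rate constant k1 derived from time course.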
# P2Y purinoceptor 6 [2] = target: T1, P2Y purinoceptor 6; assay: Binding affinity to human recombinant P2Y6 receptor expressed in human 1321N1 cells at 500 nM after 60 mins by fluorescence microscopy in presence of MRS2957; format: cell-based
# Outline: (§1)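 P2Y6R-expressing 1321N1 cells preincubated 30 min at 37 °C with 500 nM MRS2957 or MRS2578, then exposed to 500 nM fluorescent agonist for 60 min at 37 °C; imaged by fluorescence microscopy (excitation 495 nm, emission 519 nm).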
# P2Y purinoceptor 6 [3] = target: T1, P2Y purinoceptor 6; assay: Agonist activity at human recombinant P2Y6 receptor expressed in human 1321N1 cells assessed as compound internalization at 1 uM after 60 mins by confocal microscopy in presence of sucrose; format: cell-based
# Outline: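 P2Y6R-expressing 1321N1 cells incubated with 1 μM fluorescent agonist for 60 min at 37 °C in medium containing 0.4 M sucrose; labeling imaged by confocal microscopy.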
# P2Y purinoceptor 6 [4] = target: T1, P2Y purinoceptor 6; assay: Agonist activity at human recombinant P2Y6 receptor expressed in human 1321N1 cells assessed as compound internalization at 2 uM after 60 mins by confocal microscopy; format: cell-based
# Outline: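 Confocal microscopy of P2Y6R-expressing 1321N1 cells after 60 min at 37 °C with 2 μM fluorescent agonist; cells without ligand served as control.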
# P2Y purinoceptor 6 [5] = target: T1, P2Y purinoceptor 6; assay: Binding affinity to human recombinant P2Y6 receptor expressed in human 1321N1 cells at 400 nM after 60 mins by flow cytometry at 400 nM after 60 mins by flow cytometry; format: cell-based
# Outline: (§2)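 1321N1-P2Y6R cells incubated with 400 nM fluorescent ligand at 37 °C for 60 min; nonspecific binding with 100 μM UDP; surface fraction in 0.4 M sucrose medium; internalized fraction as acid-insensitive fluorescence after 3 × 5 min acid wash (pH 3.5); fluorescence converted to MESF, nonspecific subtracted.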
# P2Y purinoceptor 6 [6] = target: T1, P2Y purinoceptor 6; assay: Binding affinity to human recombinant P2Y6 receptor expressed in human 1321N1 cells assessed as compound internalization measured as the acid-insensitive fraction following acid wash at 400 nM after 60 mins by flow cytometry; format: cell-based; outline: as §2
# P2Y purinoceptor 6 [7] = target: T1, P2Y purinoceptor 6; assay: Binding affinity to human recombinant P2Y6 receptor expressed in human 1321N1 cells assessed as surface bound fraction at 400 nM after 60 mins by flow cytometry in sucrose containing media; format: cell-based; outline: as §2
# P2Y purinoceptor 6 [8] = target: T1, P2Y purinoceptor 6; assay: Binding affinity to human recombinant P2Y6 receptor expressed in human 1321N1 cells at 500 nM after 3 hrs by flow cytometry in presence of UDP relative to control; format: cell-based
# Outline: (§3)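 Saturation labeling by flow cytometry, 10 nM to 1.5 μM fluorescent ligand, 3 h at 37 °C on 1321N1-P2Y6R cells; nonspecific binding with 100 μM UDP; autofluorescence from ligand-free cells; values as MESF.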
# P2Y purinoceptor 6 [9] = target: T1, P2Y purinoceptor 6; assay: Binding affinity to human recombinant P2Y6 receptor expressed in human 1321N1 cells at 10 nM to 1.5 uM after 3 hrs by flow cytometry relative to control; format: cell-based; outline: as §3
# P2Y purinoceptor 6 [10] = target: T1, P2Y purinoceptor 6; assay: Binding affinity to human recombinant P2Y6 receptor expressed in human 1321N1 cells at 10 nM to 10 uM after 60 mins by flow cytometry relative to control; format: cell-based
# Outline: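 Flow cytometry of 1321N1-P2Y6R and control 1321N1 cells after 60 min with 10 nM to 10 μM fluorescent ligand.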
# P2Y purinoceptor 6 [11] = target: T1, P2Y purinoceptor 6; assay: Binding affinity to human recombinant P2Y6 receptor expressed in human 1321N1 cells at 400 nM after 3 hrs by flow cytometry; format: cell-based
# Outline: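 FCM histogram of 1321N1-P2Y6R cells after 3 h incubation with 400 nM fluorescent ligand; total, nonspecific and autofluorescence measured; three independent experiments.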
# Homo sapiens [12] = species: Homo sapiens; assay: Selectivity ratio of EC50 for human recombinant P2Y4 receptor to EC50 for human recombinant P2Y6 receptor
# Homo sapiens [13] = species: Homo sapiens; assay: Selectivity ratio of EC50 for human recombinant P2Y2 receptor to EC50 for human recombinant P2Y6 receptor
# [14] = target: T2, P2Y purinoceptor 14 (Homo sapiens) (UniProt Q15391); assay: Agonist activity at human P2Y14 receptor expressed in rat C6 cells assessed as inhibition of forskolin-stimulated adenylate cyclase up to 10 uM; format: functional, cell-based
# T2 sequence (whole entry): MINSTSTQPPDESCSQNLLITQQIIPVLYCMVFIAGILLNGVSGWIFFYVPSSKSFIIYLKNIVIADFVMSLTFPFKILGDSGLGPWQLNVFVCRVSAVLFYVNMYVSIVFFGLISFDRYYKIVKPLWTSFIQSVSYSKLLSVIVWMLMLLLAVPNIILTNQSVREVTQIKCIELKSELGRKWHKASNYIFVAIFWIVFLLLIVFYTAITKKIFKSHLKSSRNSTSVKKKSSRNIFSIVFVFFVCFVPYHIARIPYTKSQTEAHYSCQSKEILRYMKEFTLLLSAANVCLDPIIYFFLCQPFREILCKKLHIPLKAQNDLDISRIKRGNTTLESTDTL
# P2Y purinoceptor 4 [15] = target: T3, P2Y purinoceptor 4 (Homo sapiens, UniProt P51582); assay: Agonist activity at human recombinant P2Y4 receptor expressed in human 1321N1 cells using [3H]inositol as substrate assessed as [3H]inositol phosphate formation at 10 uM after 30 mins by liquid scintillation counting analysis; format: functional, cell-based
# T3 sequence (P51582 whole entry): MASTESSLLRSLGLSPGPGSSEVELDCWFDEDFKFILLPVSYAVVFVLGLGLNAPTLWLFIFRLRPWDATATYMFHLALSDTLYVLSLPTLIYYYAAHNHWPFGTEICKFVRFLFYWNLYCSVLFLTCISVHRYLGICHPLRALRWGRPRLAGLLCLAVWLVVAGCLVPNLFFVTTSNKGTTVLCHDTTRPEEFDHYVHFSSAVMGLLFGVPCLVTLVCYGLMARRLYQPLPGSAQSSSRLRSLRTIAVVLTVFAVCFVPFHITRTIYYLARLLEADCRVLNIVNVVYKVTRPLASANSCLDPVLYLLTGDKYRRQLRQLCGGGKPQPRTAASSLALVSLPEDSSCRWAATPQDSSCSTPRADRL
# Outline: (§4)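 PLC activation measured in 1321N1 human astrocytoma cells stably expressing recombinant hP2Y2, hP2Y4 or hP2Y6 receptor; potency given as EC50 or % activation.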
# P2Y purinoceptor 2 [16] = target: T4, P2Y purinoceptor 2 (Homo sapiens, UniProt P41231); assay: Agonist activity at human recombinant P2Y2 receptor expressed in human 1321N1 cells using [3H]inositol as substrate assessed as [3H]inositol phosphate formation after 30 mins by liquid scintillation counting analysis; format: functional, cell-based; outline: as §4
# T4 sequence (P41231 whole entry): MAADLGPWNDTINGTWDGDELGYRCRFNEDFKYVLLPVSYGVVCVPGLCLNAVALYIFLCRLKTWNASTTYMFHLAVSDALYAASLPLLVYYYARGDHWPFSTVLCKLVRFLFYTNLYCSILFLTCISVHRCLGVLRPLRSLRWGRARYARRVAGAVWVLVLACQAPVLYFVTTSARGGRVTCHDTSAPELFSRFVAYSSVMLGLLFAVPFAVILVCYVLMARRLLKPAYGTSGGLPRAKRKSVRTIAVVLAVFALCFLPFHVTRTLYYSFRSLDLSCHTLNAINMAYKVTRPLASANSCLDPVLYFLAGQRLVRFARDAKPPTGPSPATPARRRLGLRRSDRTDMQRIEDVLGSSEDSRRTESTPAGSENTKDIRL
# P2Y purinoceptor 6 [17] = target: T1, P2Y purinoceptor 6; assay: Agonist activity at human recombinant P2Y6 receptor expressed in human 1321N1 cells using [3H]inositol as substrate assessed as [3H]inositol phosphate formation after 30 mins by liquid scintillation counting analysis; format: functional, cell-based; outline: as §4
# [18] = target: P2Y purinoceptor 1 (Homo sapiens) (UniProt P47900); assay: Binding affinity to P2Y1 receptor (unknown origin) expressed in human 1321N1 cells at 400 nM after 60 mins by flow cytometry; format: cell-based
# Chain of P2Y purinoceptor 1 (Homo sapiens) (P47900 whole entry): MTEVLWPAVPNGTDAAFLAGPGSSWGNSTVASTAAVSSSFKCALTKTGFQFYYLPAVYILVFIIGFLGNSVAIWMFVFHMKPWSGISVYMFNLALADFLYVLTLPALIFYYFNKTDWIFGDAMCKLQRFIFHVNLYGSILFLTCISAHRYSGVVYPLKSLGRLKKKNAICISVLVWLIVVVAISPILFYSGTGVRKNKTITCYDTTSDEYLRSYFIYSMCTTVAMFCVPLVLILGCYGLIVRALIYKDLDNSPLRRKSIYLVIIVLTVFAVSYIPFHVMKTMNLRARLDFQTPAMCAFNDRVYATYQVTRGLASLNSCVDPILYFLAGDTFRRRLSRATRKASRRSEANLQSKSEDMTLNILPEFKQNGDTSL
# P2Y purinoceptor 6 [19] = target: T1, P2Y purinoceptor 6; assay: Binding affinity to human recombinant P2Y6 receptor expressed in human 1321N1 cells after 2 mins by flow cytometry in presence of MRS2578; format: cell-based
# Outline: (§5)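 1321N1-P2Y6R cells preincubated 30 min with known ligand (UDP 10 μM, MRS2957 0.5 μM, MRS2578 1 μM), then briefly exposed (2 min) to fluorescent agonist; labeling quantified by flow cytometry.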
# P2Y purinoceptor 6 [20] = target: T1, P2Y purinoceptor 6; assay: Binding affinity to human recombinant P2Y6 receptor expressed in human 1321N1 cells at 500 nM after 60 mins by fluorescence microscopy in presence of MRS2578; format: cell-based; outline: as §1
# P2Y purinoceptor 6 [21] = target: T1, P2Y purinoceptor 6; assay: Binding affinity to human recombinant P2Y6 receptor expressed in human 1321N1 cells after 2 mins by flow cytometry in presence of MRS2957; format: cell-based; outline: as §5
# P2Y purinoceptor 6 [22] = target: T1, P2Y purinoceptor 6; assay: Binding affinity to human recombinant P2Y6 receptor expressed in human 1321N1 cells after 2 mins by flow cytometry in presence of UDP; format: cell-based; outline: as §5
# P2Y purinoceptor 4 [23] = target: T3, P2Y purinoceptor 4; assay: Agonist activity at human recombinant P2Y4 receptor expressed in human 1321N1 cells using [3H]inositol as substrate assessed as [3H]inositol phosphate formation after 30 mins by liquid scintillation counting analysis; format: functional, cell-based; outline: as §4
# P2Y purinoceptor 2 [24] = target: T4, P2Y purinoceptor 2; assay: Agonist activity at human recombinant P2Y2 receptor expressed in human 1321N1 cells using [3H]inositol as substrate assessed as [3H]inositol phosphate formation at 10 uM after 30 mins by liquid scintillation counting analysis; format: functional, cell-based; outline: as §4
# P2Y purinoceptor 6 [25] = target: T1, P2Y purinoceptor 6; assay: Binding affinity to human recombinant P2Y6 receptor expressed in human 1321N1 cells at 400 nM after 60 mins by flow cytometry; format: cell-based
# P2Y purinoceptor 6 [26] = target: T1, P2Y purinoceptor 6; assay: Binding affinity to human recombinant P2Y6 receptor expressed in human 1321N1 cells at 100 nM to 1 uM by flow cytometry in presence of UDP; format: cell-based
# Outline: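 1321N1 cells with or without P2Y6R labeled with 100 nM to 1 μM Cy5 conjugate; blockade tested with 100 μM UDP; read by flow cytometry.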
# T1 sequence (Q15077 whole entry): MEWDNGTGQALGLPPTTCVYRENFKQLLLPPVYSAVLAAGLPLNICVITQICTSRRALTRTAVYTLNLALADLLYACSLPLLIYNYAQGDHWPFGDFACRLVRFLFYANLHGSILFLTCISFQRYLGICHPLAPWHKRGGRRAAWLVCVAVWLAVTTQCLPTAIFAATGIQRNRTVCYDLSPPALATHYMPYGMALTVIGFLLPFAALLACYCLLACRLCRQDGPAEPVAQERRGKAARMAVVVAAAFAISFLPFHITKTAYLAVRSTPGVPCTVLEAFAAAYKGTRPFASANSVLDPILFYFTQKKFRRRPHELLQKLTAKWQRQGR
Structure (SMILES),Activity (P2Y purinoceptor 4 [15]),pEC50 (P2Y purinoceptor 2 [16]),pEC50 (P2Y purinoceptor 6 [17]),pEC50 (P2Y purinoceptor 4 [23]),further results
N=c1ccc2c(-c3ccc(C(=O)NCCCCCCn4cc(CCC#Cc5cccc(CO/N=c6/ccn([C@@H]7O[C@H](COP(=O)(O)OP(=O)(O)O)[C@@H](O)[C@H]7O)c(=O)[nH]6)c5)nn4)cc3C(=O)O)c3ccc(N)c(S(=O)(=O)O)c3oc-2c1S(=O)(=O)O,< 50%,5.60,8.05,–,K (P2Y purinoceptor 6 [1]): 0.019 min⁻¹; Activity (P2Y purinoceptor 6 [2]): inactive; Activity (P2Y purinoceptor 6 [3]): inactive; Activity (P2Y purinoceptor 6 [4]): Active; Activity (P2Y purinoceptor 6 [5]): 23%; Activity (P2Y purinoceptor 6 [6]): 77%; Activity (P2Y purinoceptor 6 [7]): 17%; Ratio (P2Y purinoceptor 6 [8]): 4; Activity (P2Y purinoceptor 6 [9]): Active; Activity (P2Y purinoceptor 6 [10]): Active; Activity (P2Y purinoceptor 6 [11]): Active; Ratio EC50 (Homo sapiens [12]): > 1100; Ratio EC50 (Homo sapiens [13]): 280; inhibition [14]: inactive; Activity [18]: inactive; Activity (P2Y purinoceptor 6 [19]): inactive; Activity (P2Y purinoceptor 6 [20]): inactive; Activity (P2Y purinoceptor 6 [21]): inactive; Activity (P2Y purinoceptor 6 [22]): inactive
C#CCCCOP(=O)(O)OP(=O)(O)OP(=O)(O)OC[C@H]1O[C@@H](n2cc/c(=N/OCc3ccccc3)[nH]c2=O)[C@H](O)[C@@H]1O,< 50%,–,< 5.00,–,–
O=c1[nH]/c(=N\OCc2ccc([N+](=O)[O-])cc2)ccn1[C@@H]1O[C@H](COP(=O)(O)OP(=O)(O)O)[C@@H](O)[C@H]1O,–,5.48,7.39,5.66,–
C#CCCOP(=O)(O)OP(=O)(O)OP(=O)(O)OC[C@H]1O[C@@H](n2cc/c(=N/OCc3ccccc3)[nH]c2=O)[C@H](O)[C@@H]1O,< 50%,–,5.76,–,Activity (P2Y purinoceptor 2 [24]): < 50%
CC(=O)NCCn1cc(CCOP(=O)(O)OP(=O)(O)OP(=O)(O)OC[C@H]2O[C@@H](n3cc/c(=N/OCc4ccccc4)[nH]c3=O)[C@H](O)[C@@H]2O)nn1,–,5.42,6.06,5.48,–
O=c1[nH]/c(=N\OCc2cccc(I)c2)ccn1[C@@H]1O[C@H](COP(=O)(O)OP(=O)(O)O)[C@@H](O)[C@H]1O,–,5.60,7.72,6.45,–
N=c1ccc2c(-c3ccc(C(=O)NCCCCCCn4cc(CCC#Cc5cccc(CO/N=c6/ccn([C@@H]7O[C@H](COP(=O)(O)O)[C@@H](O)[C@H]7O)c(=O)[nH]6)c5)nn4)cc3C(=O)O)c3ccc(N)c(S(=O)(=O)O)c3oc-2c1S(=O)(=O)O,–,–,–,–,Activity (P2Y purinoceptor 6 [25]): inactive
O=c1[nH]/c(=N\OCc2ccc(I)cc2)ccn1[C@@H]1O[C@H](COP(=O)(O)OP(=O)(O)O)[C@@H](O)[C@H]1O,< 50%,–,6.83,–,–
O=c1[nH]/c(=N\OCc2ccc(Br)cc2)ccn1[C@@H]1O[C@H](COP(=O)(O)OP(=O)(O)O)[C@@H](O)[C@H]1O,–,5.28,7.49,5.13,–
C#CCCC#Cc1cccc(CO/N=c2/ccn([C@@H]3O[C@H](COP(=O)(O)OP(=O)(O)O)[C@@H](O)[C@H]3O)c(=O)[nH]2)c1,–,5.41,7.00,6.02,–
O=c1ccn([C@@H]2O[C@H](COP(=O)(O)OP(=O)(O)OP(=O)(O)OC[C@H]3O[C@@H](n4cc/c(=N/OCc5ccccc5)[nH]c4=O)[C@H](O)[C@@H]3O)[C@@H](O)[C@H]2O)c(=O)[nH]1,–,5.77,6.90,6.20,–
O=c1[nH]/c(=N\OCc2cccc(Br)c2)ccn1[C@@H]1O[C@H](COP(=O)(O)OP(=O)(O)O)[C@@H](O)[C@H]1O,–,5.21,7.41,< 5.00,Ratio EC50 (Homo sapiens [12]): > 260; Ratio EC50 (Homo sapiens [13]): 160
CO/N=c1/ccn([C@@H]2O[C@H](COP(=O)(O)OP(=O)(O)OP(=O)(O)Oc3ccc4ccccc4c3)[C@@H](O)[C@H]2O)c(=O)[nH]1,< 50%,5.54,6.14,–,–
O=c1[nH]/c(=N\OCc2ccccc2)ccn1[C@@H]1O[C@H](COP(=O)(O)OP(=O)(O)O)[C@@H](O)[C@H]1O,–,–,–,–,pEC50 (P2Y purinoceptor 6 [17]; 1321-n1): 7.59
CN1/C(=C/C=C/C=C/C2=[N+](CCCCCCC(=O)NCCCCCCn3cc(CCC#Cc4cccc(CO/N=c5/ccn([C@@H]6O[C@H](COP(=O)(O)OP(=O)(O)O)[C@@H](O)[C@H]6O)c(=O)[nH]5)c4)nn3)c3ccccc3C2(C)C)C(C)(C)c2ccccc21,–,–,–,–,Activity (P2Y purinoceptor 6 [26]): inactive
